Our source for the cytotoxicity values is ChEMBL document CHEMBL4513216, “Probing the Open Global Health Chemical Diversity Library for Multistage-Active Starting Points for Next-Generation Antimalarials” (ACS Infect Dis, 2020).

A short description of this data set: Toxicity liver stage against HepG2, at 10uM. The class given is cell-based. Further details: test concentration 10 uM, cell line HepG2-A16-CD81EGFP. The settings on record: human, HepG2-A16-CD81EGFP cells; read-out: INHIBITION
An outline of the steps: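 Uninfected HepG2-A16-CD81EGFP cells, 3 × 10^3 per well, 1536-well, plated on prespotted compound at 10 μM final, parasite-free screening media added to match infected plates; puromycin 10 μM positive, DMSO 0.5% negative; run in parallel with 48 h PbLuc assay at 37 °C, 5% CO2; viability by CellTiter-Glo luminescence, normalized to controls.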
As to `COC(=O)c1cnc2c(c(C)nn2C)c1OC`, the cytotoxicity at 10 µM was 0.822%.

As to `Cc1cc(=O)[nH]c(-n2nc(-c3ccccc3)cc2N)n1`, the cytotoxicity at 10 µM was determined as 5.71%.

Consider `NC(=O)c1cccc2nc([C@H]3CCN(Cc4ccccn4)C3)[nH]c12`, for which the cytotoxicity at 10 µM turned out to be 4.32%.

Take `c1ccc2c(Cc3nnc([C@H]4CCNC4)o3)c[nH]c2c1`: the cytotoxicity at 10 µM is -0.762%.

Consider `Cc1ncc(CNC(C)(C)CO)c2cc(C(=O)c3ccc(Br)cc3)oc12`, for which the cytotoxicity at 10 µM is 12.7%.

As to `COCC(=O)N1CCC2(CC1)COc1ccccc1S(=O)(=O)N(C)C2`, the cytotoxicity at 10 µM is 9.7%.

With `CC(C)Nc1nc(N2CCCC2)nc2c1CN(c1ncc(F)cn1)CC2`, the cytotoxicity at 10 µM turned out to be 13.5%.

Take `O=C(c1ccnnc1)N1CC[C@H](OCC2CC2)[C@@H]1Cc1ccncc1`: the cytotoxicity at 10 µM is -1.43%.

As to `CC(C)NC(=O)[C@@H](NC(=O)N1CCN(c2ccc(Cl)cc2)CC1)C(C)C`, the cytotoxicity at 10 µM is 34.9%.

Consider `CCCc1nc(N2CCCC(C)C2)c2c(n1)c(C)nn2CC` (stereo not given), for which the cytotoxicity at 10 µM was found to be 15.6%.

On to `Cc1cccc2c1cnn2CCCNC(=O)C1CC1`, for which the cytotoxicity at 10 µM was 5.01%.

On to `CSc1ccc(-c2noc(CN(CC(C)C)CC(C)C)n2)cc1`, for which the cytotoxicity at 10 µM is -3.7%.

As to `Cc1ccc([C@]2(O)CC[C@H]3CN(Cc4ccncc4)C[C@H]32)nc1`, the cytotoxicity at 10 µM is -31.5%.

Take `CC(=O)N1C[C@@H](c2ccsc2)[C@@H]2CN(Cc3ccccc3C)CC[C@@H]21`: the cytotoxicity at 10 µM was -5%.

For `N#CC(NC(=O)CCCOc1cccnc1)c1ccc(F)cc1F` (stereo not given), the cytotoxicity at 10 µM came to 8.23%.

Consider `CCc1ccc(C(=O)Nc2ccc3c(c2)N(C)CCN(C)C3)o1`, for which the cytotoxicity at 10 µM is -7.69%.

On to `N#Cc1ccccc1OCCN1CCN(C(=O)C2CCCC2)CC1`, for which the cytotoxicity at 10 µM was -52.1%.

`O=C(NCCn1ccnc1)C1COCC(=O)N1Cc1ccccc1` (stereo not given): the cytotoxicity at 10 µM stood at 8.19%.

Take `N#Cc1cc(F)ccc1NCC1CCN(S(=O)(=O)C(F)F)CC1`: the cytotoxicity at 10 µM came to 18.4%.

With `CC(CNC1CCN(c2ccccn2)CC1)Oc1ccc(F)cc1` (stereo not given), the cytotoxicity at 10 µM is 7.43%.

In the case of `CCNC(=O)C(C)NC(=O)Nc1ccccc1SC(F)(F)F` (stereo not given), the cytotoxicity at 10 µM was -9.5%.

Consider `COc1cc(C)sc1C(=O)NCCC(=O)N(C)Cc1ccccc1`, for which the cytotoxicity at 10 µM was -8.78%.

Turning to `N#Cc1c(F)cccc1Nc1cnn(CC(N)=O)c1`, the cytotoxicity at 10 µM worked out at 6.25%.

Consider `CCc1ccc(C2CCCN2C(=O)Cc2ccc(NC(C)=O)cc2)o1` (stereo not given), for which the cytotoxicity at 10 µM is -0.557%.

Consider `CC(C)C(C)N(C)Cc1nnc(-c2ccco2)o1` (stereo not given), for which the cytotoxicity at 10 µM was found to be 2.65%.

For the molecule `Cc1cc(C)c(CCNC(=O)CN2CCCN(C(N)=O)CC2)c(C)c1`, the cytotoxicity at 10 µM was -0.819%.

With `COc1ccc(CNC(=O)N2CCOCC2C2CC2)cc1C` (stereo not given), the cytotoxicity at 10 µM turned out to be 10.4%.

`Cc1cccn2c(=O)cc(CN3CCCC3Cn3cccn3)nc12` (stereo not given): the cytotoxicity at 10 µM is -4.55%.

Consider `COCc1nc2cc(NCc3sc(C)nc3C)ccc2o1`, for which the cytotoxicity at 10 µM was 29.1%.

As to `CNS(=O)(=O)c1cccc(C(C)NCc2ccc(F)cc2F)c1` (stereo not given), the cytotoxicity at 10 µM stood at 12.8%.

In the case of `O=C(CCn1cccn1)NCC(c1cccs1)N1CCCC1` (stereo not given), the cytotoxicity at 10 µM was determined as 7.02%.

`Cc1ccc(C(=O)CN2C(=O)c3ccccc3CS2(=O)=O)c(C)c1`: the cytotoxicity at 10 µM was found to be 17.6%.

Consider `COc1ncccc1C(=O)NC1(c2cccc(F)c2)CCOCC1`, for which the cytotoxicity at 10 µM is 10.9%.

In the case of `CN(Cc1ccc(Cl)s1)C(=O)Cn1nc(-c2ccc(F)cc2)oc1=O`, the cytotoxicity at 10 µM was -20.4%.

For the molecule `COc1ccc(NC(=O)CSC(F)(F)F)cn1`, the cytotoxicity at 10 µM was -96.6%.

`CC(Nc1cnn(C)c(=O)c1Cl)c1ccc(F)cc1` (stereo not given): the cytotoxicity at 10 µM is 20.7%.

As for `CNC(=O)CN1CCC(OCc2ccc(Cl)c(Cl)c2)CC1`, the cytotoxicity at 10 µM is -14.4%.

With `CCCc1noc(CN2CCOCC2C)n1` (stereo not given), the cytotoxicity at 10 µM came out at 6.3%.

`Cc1oc(-c2ccsc2)nc1CN1CCCC(c2ccnn2C)C1` (stereo not given): the cytotoxicity at 10 µM turned out to be 10.7%.

Turning to `O=C(CN(CC(O)c1ccc(F)cc1)C1CC1)NCc1cccs1` (stereo not given), the cytotoxicity at 10 µM amounted to 0.0428%.

Regarding `Cc1csc(CCCNc2ccc(S(N)(=O)=O)cc2C#N)n1`, the cytotoxicity at 10 µM was -49%.

As for `CCn1cc(C2CCN(Cc3ccnc(N(C)C)c3)CC2)cn1`, the cytotoxicity at 10 µM is 11%.

As for `CCNC(=O)N(C)C1CCCc2nc(C)sc21` (stereo not given), the cytotoxicity at 10 µM is 12.2%.

Take `CN(CCNS(C)(=O)=O)C(=O)c1ccc(Cl)c(Cl)c1`: the cytotoxicity at 10 µM is -52.4%.

For `CCC(CCO)NS(=O)(=O)c1ccc(Br)cn1` (stereo not given), the cytotoxicity at 10 µM was 6.62%.

Turning to `CC(CCN(C)C)NC(=O)c1cccc(C(F)(F)F)c1F` (stereo not given), the cytotoxicity at 10 µM is -52.6%.

With `CCC1CN(C(=O)c2ccc(O)cn2)CCC(=O)N1Cc1ccccc1` (stereo not given), the cytotoxicity at 10 µM is 8.5%.

With `CC(C)c1cc(N2CC[C@H](F)C2)n2nccc2n1`, the cytotoxicity at 10 µM is -2.56%.

As to `Cc1ncsc1C(=O)N1CC[C@@]2(O)CCN(C(=O)N3CCCC3)C[C@H]2C1`, the cytotoxicity at 10 µM is -14.2%.

On to `CN(CCCc1cnn(C)c1)Cc1cc2n(n1)CCCN(C)C2`, for which the cytotoxicity at 10 µM was -0.857%.

For the molecule `Cc1cc2ccccc2n1CCC(=O)N1CCCC2(CC1)CNC(=O)O2` (stereo not given), the cytotoxicity at 10 µM was determined as 3.5%.

With `Cc1nnsc1CN1CC[C@@](O)(C2CCC2)[C@H](C)C1`, the cytotoxicity at 10 µM amounted to 11.8%.

For `Cc1ccc(C(=O)NCCC2CN(C3CCCC3)CCO2)c(C)c1` (stereo not given), the cytotoxicity at 10 µM is -3.76%.

With `CCn1cc(CN2CCC(C3CCN(C)CC3)CC2)cc1C#N`, the cytotoxicity at 10 µM was -0.0399%.

As for `O=C1CC2(CCN(c3nccc(-c4cc(C(=O)O)ccn4)n3)CC2)CN1`, the cytotoxicity at 10 µM came to 2.16%.

Turning to `NC(=O)c1ccc(CN2C(=O)C3(CCNCC3)Nc3ccccc32)cc1`, the cytotoxicity at 10 µM was -6.38%.

As for `N#Cc1ccnc(N2CCC(NCCN3CCOCC3)CC2)c1`, the cytotoxicity at 10 µM is -43.4%.

In the case of `CCCn1cc(NC(=O)c2cccc(CN3CC[C@H](O)C3)c2)nn1`, the cytotoxicity at 10 µM was -12.2%.

With `Cc1c(CN2CCc3[nH]cnc3C2C2CC2)[nH]c2ccc(F)cc12` (stereo not given), the cytotoxicity at 10 µM was determined as 10.8%.

As to `CC(C)N1CC2(CCCN(c3ccnc4ccccc34)C2)CCC1=O` (stereo not given), the cytotoxicity at 10 µM amounted to 8.62%.

In the case of `O=C1CN(Cc2cn(C3CCN(C4CSCCSC4)CC3)nn2)CCN1`, the cytotoxicity at 10 µM was -48.8%.

On to `Cc1ccc(-c2nn(-c3cccc(F)c3)cc2CN(C)CCO)o1`, for which the cytotoxicity at 10 µM was determined as 11.6%.

As to `Cc1nc(N2CCCOC(Cn3cccn3)C2)c2sccc2n1` (stereo not given), the cytotoxicity at 10 µM is 35.5%.

As for `Cc1nccn1CC1CCCN(Cc2ccc(-c3cccnc3)cc2)C1` (stereo not given), the cytotoxicity at 10 µM came out at 2.97%.

For `Cc1ccccc1S(=O)(=O)N1CCc2c(ncnc2N(C)C)C1`, the cytotoxicity at 10 µM is -16.6%.

`CCn1cc(CN2CCCC3(CCC(=O)N(CCC(C)C)C3)C2)cn1` (stereo not given): the cytotoxicity at 10 µM is -4.73%.

Take `CC(Nc1ncnc2c1CCNC2)c1ccc(C(C)(C)C)cc1` (stereo not given): the cytotoxicity at 10 µM came out at 28%.

Turning to `Cc1ccc(-c2cn[nH]c2C2CCCN(c3ccnc(C)n3)C2)cc1` (stereo not given), the cytotoxicity at 10 µM was -1.78%.

Regarding `c1ccc(Oc2cccc(OC34CCCN(CC3)C4)c2)cc1` (stereo not given), the cytotoxicity at 10 µM worked out at 0.681%.

For `Cc1cnc(NCC(C)(C)N2CCOCC2)nc1`, the cytotoxicity at 10 µM was 5.68%.

As to `N#Cc1cc2c(nc1SCc1cc(O)nc(O)n1)CCCCC2`, the cytotoxicity at 10 µM was found to be 4.97%.

Consider `N#Cc1cc(F)ccc1CN1CCCC1Cn1cccn1` (stereo not given), for which the cytotoxicity at 10 µM came to 2.01%.

Take `COC(=O)c1ccc(N2CCN(C(=O)c3cnc(C)cn3)C(C)C2)cc1` (stereo not given): the cytotoxicity at 10 µM came to 3.09%.

`Cc1cnn(CCNCC(O)COc2ccc(Cl)cc2Cl)c1` (stereo not given): the cytotoxicity at 10 µM is -1.76%.

Consider `N#Cc1cccc(CN2CCN(Cc3cscn3)CC2)c1`, for which the cytotoxicity at 10 µM worked out at 1.16%.

For `Clc1ccc2cccnc2c1CN1CCCC1Cn1cncn1` (stereo not given), the cytotoxicity at 10 µM was 3.91%.

`CC(C)c1ncc2c(n1)CN(Cc1nc(-c3cccs3)no1)CC2`: the cytotoxicity at 10 µM is -7.91%.

As for `Cc1csc(NC(=O)CN2CCC(c3ccnn3CCO)CC2)n1`, the cytotoxicity at 10 µM was 5.03%.

Take `CC(C)NC(=O)[C@@H]1CC[C@@H]2[C@@H](CCN2Cc2cn(C)c3ccccc23)O1`: the cytotoxicity at 10 µM was determined as 9.49%.

Regarding `Cc1nc(CN2C[C@@H]3CCCO[C@@H]3[C@H](N(C)C(C)C)C2)cs1`, the cytotoxicity at 10 µM was found to be 6.86%.

For `COc1cccc(CN2CCC3(CC2)CCN(c2ncc(C)cn2)C3)c1`, the cytotoxicity at 10 µM is -3.55%.

Regarding `Cc1nc(CN2CCC3(CCN(C(=O)c4ccoc4C)CC3)C2)cs1`, the cytotoxicity at 10 µM is -5.19%.

Turning to `COc1cccc(-c2noc(C3CCN(Cc4ccc(C)cc4)C3)n2)c1` (stereo not given), the cytotoxicity at 10 µM was -5.89%.

Take `CCCN1CCCn2c(nc(CNC(=O)c3nccn3C)cc2=O)C1`: the cytotoxicity at 10 µM was determined as 9.73%.

With `CS(=O)(=O)N1CCC2(CC1)CC(NCc1ccco1)c1ccccc12` (stereo not given), the cytotoxicity at 10 µM was -110%.

Consider `O=C(c1ccc(F)cc1)N1CC[C@H]2[C@H]1CCN2CC1CCOCC1`, for which the cytotoxicity at 10 µM was -76.4%.

On to `CC(C)OCc1ncn2c1CN(CC1CC1)CCC2`, for which the cytotoxicity at 10 µM was -68.9%.

For `Cc1noc(C)c1CN1CCC2(CC1)NC(=O)CC2c1ccccc1` (stereo not given), the cytotoxicity at 10 µM was -109%.

In the case of `CS(=O)(=O)NC[C@]12COC[C@H]1CN(CC1CCC1)C2`, the cytotoxicity at 10 µM is -110%.

For `Cc1ccsc1CN1CCn2c(COc3cccnc3)cnc2C1C` (stereo not given), the cytotoxicity at 10 µM was -99.4%.

With `Cn1cc(CN2CCCC23CCN(C(=O)c2cccn2C)CC3)cn1`, the cytotoxicity at 10 µM is 2.88%.

For the molecule `Cc1ccc2c(c1)CN(C(=O)c1cnc(C)cn1)C(CN(C)C)CO2` (stereo not given), the cytotoxicity at 10 µM was -22.3%.

In the case of `Fc1ccc(CN2CCO[C@H]3[C@H](OCC4CCCC4)CC[C@@H]32)cc1`, the cytotoxicity at 10 µM was 37.9%.

With `Cc1ccc(CN2C[C@@H]3C[C@H](C(=O)Nc4cccnc4)[C@H](C2)O3)cc1`, the cytotoxicity at 10 µM is -83.8%.

With `CC1(C)[C@@H]2CC=C(CN3CCCn4nc(C(=O)O)cc4C3)[C@H]1C2`, the cytotoxicity at 10 µM is -40.8%.
